# Source: paper PMC3985958 (ACS Chemical Biology, 2014)
# Columns and labels:
# [1] = target: MDM2 (Homo sapiens, UniProt Q00987); format: binding; conditions: SAR summary, unsubstituted indole
# [2] = tested on: MOLM-13 cells; test: Apoptosis analysis Annexin-V/PI; conditions: for viable cells: separated enantiomers, after 72 h
# [3] = tested on: PBMCs; test: Viability of freshly isolated PBMCs; format: cell-based, human; conditions: 72 h, data not shown
# [4] = tested on: p53; test: Western blot analysis in MOLM-13 cells; format: cell-based, human; conditions: 20 μM; 6, 12, 24 h
# [5] = tested on: MDM4; test: Western blot analysis in MOLM-13 cells; format: cell-based, human; conditions: 20 μM; 6, 12, 24 h
# In short: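 MOLM-13 cells (wt p53) grown in RPMI 1640 with 10% heat-inactivated FBS, harvested in log phase. Treated with 20 µM test compound or left untreated, then lysed at 6, 12 and 24 h (1 × 10^6 cells). Equal protein run on 12% SDS-PAGE and electroblotted to PVDF. Loading checked by Ponceau S and β-actin. HRP secondaries with chemiluminescent detection.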
# [6] = tested on: MDM2; test: Western blot analysis in MOLM-13 cells; format: cell-based, human; conditions: 20 μM; 6, 12, 24 h
# [7] = tested on: primary AML blasts; test: Apoptosis; format: cell-based, human; conditions: 20 μM, 72 h
# [8] = tested on: caspase 3 and 7; test: CaspaseGlo 3/7 assay in MOLM-13 cells; format: cell-based, human; conditions: 20 μM, 24 h, relative to untreated control
# Chain of MDM2 (Homo sapiens, UniProt Q00987) (Q00987 1-125): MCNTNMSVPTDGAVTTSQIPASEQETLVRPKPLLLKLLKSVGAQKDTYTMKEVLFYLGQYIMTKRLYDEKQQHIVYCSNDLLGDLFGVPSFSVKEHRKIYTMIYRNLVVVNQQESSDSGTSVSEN
molecule,measurement,setting,value
CC(=O)N(Cc1ccccc1)C(C(=O)NCc1ccccc1)c1c[nH]c2ccccc12 (stereo not shown) [5b],activity (binding to MDM2) in words,[1],inactive
"CCOC(=O)c1[nH]c2cc(Cl)ccc2c1C(C(=O)NC(C)(C)C)N(C=O)Cc1ccc(Cl)cc1 (single isomer, unassigned; (-)) [(−)-YH239-EE]",viable cells,[2],51.5%
"COc1ccc(C2=N[C@@H](c3ccc(Cl)cc3)[C@@H](c3ccc(Cl)cc3)N2C(=O)N2CCNC(=O)C2)c(OC(C)C)c1 [Nutlin-3, reference compound]",apoptotic effect in words,"[2]; 20 μM, 72 h",high induction of apoptosis
same,toxic effect on PBMCs (viability),[3],higher toxic effect on PBMCs than (+)-YH239-EE
(+)-YH239-EE,viable cells,[2],13.7%
same,induction of p53,[4],induction of p53 could be observed after 6 h
same,level of MDM4,[5],no effect
same,MDM2 levels,[6],MDM2 levels raised after 12 h
same,toxic effect on PBMCs (viability),[3],less cytotoxic than Nutlin-3
same,response of patient samples with lower blast (<45%) counts,[7],no response
same,share of tested samples with increased induction of apoptosis,[7]; 8 primary patient samples,2/3
same,activation of caspase 3 and 7,[8],significant higher activation of caspase 3 and 7 after 24 h than (−)-YH239-EE and Nutlin-3
CC(=O)N(CC(C)C)C(C(=O)NCc1ccccc1)c1c[nH]c2ccccc12 (stereo not shown) [5a],activity (binding to MDM2) in words,[1],inactive
